Data published in ChEMBL document CHEMBL5104216, “Fragment-Sized Thiazoles in Fragment-Based Drug Discovery Campaigns: Friend or Foe?” (ACS Med Chem Lett, 2022).

Key:
[1] = Redox activity of compound assessed as redox index at 100 uM measured by HRP-PR assay; assay type: physicochemical
Outline: (§1)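 H2O2 from redox cycling, with or without DTT, detected with horseradish peroxidase-phenol red (HRP-PR).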

[2] = molecular target: UDP-N-acetylglucosamine 1-carboxyvinyltransferase (Escherichia coli K-12) (UniProt P0A749); assay: Inhibition of recombinant Escherichia coli MurA assessed as residual activity at 500 uM using UDP-N-acetylglucosamine as substrate preincubated for 30 mins followed by substrate addition and measured by malachite green based colorimetric assay relative to control
UDP-N-acetylglucosamine 1-carboxyvinyltransferase (Escherichia coli K-12), sequence (P0A749 whole entry): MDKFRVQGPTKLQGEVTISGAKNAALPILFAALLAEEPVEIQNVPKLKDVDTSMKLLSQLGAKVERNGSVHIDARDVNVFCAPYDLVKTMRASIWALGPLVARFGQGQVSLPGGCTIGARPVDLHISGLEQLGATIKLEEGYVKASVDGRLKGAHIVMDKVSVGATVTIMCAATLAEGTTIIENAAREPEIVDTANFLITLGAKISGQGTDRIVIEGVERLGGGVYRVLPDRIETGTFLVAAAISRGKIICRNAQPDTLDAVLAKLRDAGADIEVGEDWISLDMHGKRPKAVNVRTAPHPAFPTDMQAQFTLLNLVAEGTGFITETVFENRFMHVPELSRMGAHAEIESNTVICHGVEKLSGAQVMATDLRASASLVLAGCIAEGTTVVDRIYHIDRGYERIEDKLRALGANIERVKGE
Outline: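 E. coli MurA at 500–625 μM with 30 min preincubation before substrate addition. Malachite green colorimetric read-out. Activity threshold was <50% residual activity.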

[3] = molecular target: Replicase polyprotein 1ab (Severe acute respiratory syndrome coronavirus 2) (UniProt P0DTD1); assay: Inhibition of recombinant SARS-CoV-2 3CLpro expressed in Escherichia coli NiCo21(DE3) assessed as residual activity at 500 uM using DABCYL-KTSAVLQSGFRKME-EDANS as substrate preincubated for 30 mins in presence of 1mM DTT followed by substrate addition and measured by FRET assay relative to control
Outline: (§2)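 Kinetic fluorescence read-out of cleavage of a FRET substrate carrying a DABCYL–EDANS pair. Compounds were tested at 500–625 μM, and <50% residual activity was taken as the activity threshold. To exclude false positives, absorbance at the excitation and emission wavelengths and autofluorescence of the compounds were measured.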

[4] = Aqueous stability of the compound at pH 7.4 measured after 60 mins by spectrophotometric analysis; assay type: physicochemical; conditions: buffer, pH 7.4, 1 h
Outline: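 Followed by spectrophotometry as changes in the compound absorption spectrum over time in 50 mM Tris-HCl pH 7.4, 0.5 mM EDTA, read after 60 min in 96-well microplate format. Compounds with low absorbance were not evaluated.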

[5] = Redox activity of compound assessed as redox index at 100 uM in presence of 100 uM TCEP measured by H2DCFDA assay; assay type: physicochemical
Outline: (§3)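 Reactive oxygen species, with or without the reducing agent TCEP, detected with the fluorescent probe H2DCFDA. Compound spectral interference (autofluorescence) checked under the assay conditions.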

[6] = test system: Mycobacterium tuberculosis; assay: Inhibition of Mycobacterium tuberculosis MetAP1a assessed as residual activity at 625 uM using L-methionine 7-amido-4-methylcoumarin as fluorogenic substrate and measured by fluorescence based assay
Outline: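 Kinetic fluorescence assay in which the enzyme hydrolyses L-methionine 7-amido-4-methylcoumarin to fluorescent 7-amino-4-methylcoumarin. Compounds were tested at 500–625 μM, and activity was called at <50% residual activity. Spectral interference was checked by measuring absorbance at the excitation and emission wavelengths and compound autofluorescence.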

[7] = Redox activity of compound assessed as redox index at 100 uM measured by H2DCFDA assay; assay type: physicochemical; outline: as §3
[8] = Redox activity of compound assessed as redox index at 1 uM measured by resazurin assay; assay type: physicochemical
Outline: (§4)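 Free radicals formed by redox cycling with DTT detected with resazurin by fluorimetric read-out. Spectral interference checked.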

[9] = Redox activity of compound assessed as redox index at 100 uM in presence of 1 mM DTT measured by HRP-PR assay; assay type: physicochemical; outline: as §1
[10] = molecular target: D-alanine--D-alanine ligase B (Escherichia coli K-12) (UniProt P07862); assay: Inhibition of recombinant Escherichia coli DdlB assessed as residual activity at 500 uM using D-alanine as substrate incubated for 20 mins and measured by malachite green based colorimetric assay relative to control
Outline: (§5)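 Screened at 500–625 μM with malachite green colorimetric read-out. Activity threshold was <50% residual activity.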

[11] = Redox activity of compound assessed as redox index at 10 uM measured by resazurin assay; assay type: physicochemical; outline: as §4
[12] = molecular target: UDP-N-acetylglucosamine 1-carboxyvinyltransferase (Escherichia coli K-12) (UniProt P0A749); assay: Inhibition of recombinant Escherichia coli MurA assessed as residual activity at 500 uM using UDP-N-acetylglucosamine as substrate and measured by malachite green based colorimetric assay relative to control; outline: as §5
[13] = molecular target: Replicase polyprotein 1ab (Severe acute respiratory syndrome coronavirus 2) (UniProt P0DTD1); assay: Inhibition of recombinant SARS-CoV-2 3CLpro expressed in Escherichia coli NiCo21(DE3) assessed as residual activity at 500 uM using DABCYL-KTSAVLQSGFRKME-EDANS as substrate preincubated for 30 mins followed by substrate addition and measured by FRET assay relative to control; outline: as §2
[14] = molecular target: UDP-N-acetylglucosamine 1-carboxyvinyltransferase (Escherichia coli K-12) (UniProt P0A749); assay: Inhibition of recombinant Escherichia coli MurA assessed as residual activity at 500 uM using UDP-N-acetylglucosamine as substrate preincubated for 30 mins in presence of 1 mM DTT followed by substrate addition and measured by malachite green based colorimetric assay relative to control

SMILES | Activity_index [1] | Activity [2] | Activity [3] | Stability [4] | Activity_index [5] | Activity [6] | Activity_index [7] | Activity_index [8] | Activity_index [9] | Activity [10] | Activity_index [11] | Activity [12] | Activity [13] | Activity [14]
COC(=O)CC(=O)Nc1ncc(Br)s1 | 1 | 60.9% | 86% | Stable | 1 | 78.2% | 1.2 | 1 | 1 | 88% | 0.9 | 97.9% | 95.3% | 107%
Nc1ccc(S(=O)(=O)Nc2nccs2)cc1 [SULFATHIAZOLE] | 1 | 82.3% | 74.2% | Stable | 1.1 | 94% | 1.2 | 0.9 | 1 | 94% | 1 | 96.5% | 71.7% | 100%
Brc1cscn1 | 1 | 106% | 80.1% | – | 0.8 | 83.5% | 0.8 | 0.9 | 1 | 97% | 1 | 100% | 91.4% | 102%
CCOC(=O)c1csc(Br)n1 | 1 | 84% | 80.7% | Stable | 0.9 | 90.8% | 1 | 0.9 | 1 | 97% | 1 | 89.8% | 71.7% | 100%
Cc1nc(Br)sc1C(=O)O | 1 | 18.5% | 92.9% | Stable | 1.1 | 43.4% | 1.2 | 0.9 | 1 | 94% | 0.9 | 72.4% | 100% | 102%
Nc1nccs1 [AMINOTHIAZOLE] | 1 | 39.7% | 82.5% | Stable | 0.9 | 94.6% | 0.8 | 0.9 | 1 | 95% | 0.9 | 88% | 86.1% | 105%
O=C(O)c1nc(Br)cs1 | 1 | 90% | 85.1% | – | 0.9 | 111% | 1 | 0.9 | 1 | 84% | 0.9 | 97.3% | 88.3% | 106%
CNc1nnc(C(F)(F)F)s1 | 1 | 113% | 82.3% | Stable | 1.1 | 101% | 1.2 | 1 | 1 | 98% | 1 | 99.5% | 147% | 102%
Cc1nnc(N)s1 | 1 | 89.5% | 81.9% | Stable | 1 | 114% | 1 | 0.9 | 1 | 98% | 0.9 | 92.9% | 121% | 99.4%
COC(=O)c1csc(Br)n1 | 1 | 117% | 68.6% | Stable | 0.9 | 88.2% | 0.8 | 1.4 | 1 | 95% | 0.8 | 106% | 73.7% | 104%
Cc1csc(N)n1 | 1 | 93.3% | 82.4% | Stable | 0.8 | 123% | 1 | 0.9 | 1 | 90% | 1 | 99.3% | 96.7% | 102%
Cc1nc(-c2ccc(C(=O)O)cc2)cs1 | 1 | 113% | 81.2% | Stable | 0.9 | 136% | 0.9 | 0.9 | 1 | 94% | 1.1 | 102% | 149% | 101%
Cc1nc(C(=O)O)cs1 | 1 | 1.6% | 78.7% | Stable | 1.6 | 73.9% | 0.9 | 0.9 | 1 | 92% | 1 | 7.2% | 3.4% | 105%
CCOC(=O)Cc1csc(N)n1 | 1 | 66.3% | 82.1% | Stable | 1 | 132% | 1.2 | 0.9 | 1 | 94% | 1 | 85.5% | 103% | 88.1%
Fc1ccc(-c2csc(Br)n2)cc1F | 1 | 12% | 78.9% | Unstable | 0.9 | 84.4% | 0.8 | 0.9 | 1 | 136% | 0.9 | 89.1% | 85.1% | 81.9%
CC(=O)c1nc(C)cs1 | 1 | 93.9% | 78.4% | – | 0.8 | 136% | 1 | 0.9 | 1 | 92% | 0.9 | 102% | 106% | 93.5%
O=C(O)Cc1csc(Br)n1 | 1 | 72.1% | 68.6% | – | 1 | 86.1% | 0.9 | 0.9 | 1 | 103% | 1 | 105% | 77.1% | 106%
CCOC(=O)Cc1csc(Br)n1 | 1 | 66.7% | 70.8% | – | 0.9 | 89.6% | 1 | 0.9 | 1 | 95% | 0.9 | 86.7% | 72% | –
